Measurements of several laboratories.
Protocols differ between the studies behind these lines. In brackets after ≈: the same amount, converted by molar mass.

| Compound | tested on | assay | test system | setting | measurement | result |
| --- | --- | --- | --- | --- | --- | --- |
| O=C(Oc1ccc(I)cc1)[c-]1cccc1.[Fe+2].c1cc[cH-]c1 | MCF-10A | cell growth or viability, MTT | – | 72 h | IC50 | 7 µM |
| CCCCCCC/C=C/C(=O)N1C(=O)/C(=C(/C)O)C(=O)C1Cc1ccc(O)cc1 (stereo not shown) | Burkholderia cepacia | microbial growth | ATCC25416 | – | MIC | > 200 µg/mL |
| O=C(N/N=C1\C(=O)N(Cc2ccccc2)c2ccc(Cl)cc21)c1cc2ccccc2[nH]1 | MCF-10A | cell growth or viability | – | 72 h | IC50 | 2 µM |
| CCCCCCC/C=C/C(=O)N1C(=O)/C(=C(\O)c2ccc(OCOCCOC)cc2)C(=O)C1CC(C)C (stereo not shown) | Burkholderia cepacia | microbial growth | ATCC25416 | – | MIC | > 200 µg/mL |
| OCCOCCN1CCN(C(c2ccccc2)c2ccc(Cl)cc2)CC1 (stereo not shown) | human PBMC | cell migration | – | 10 µM | inhibition | 7% |
| CCCCCCC/C=C/C(=O)N1C(=O)/C(=C(\O)CCCC)C(=O)C1CC(C)C (stereo not shown) | Burkholderia cepacia | microbial growth | ATCC25416 | – | MIC | > 200 µg/mL |
| CCCCCCCCCCCCCCCC(=O)N(C)[C@H](CO)C(=O)N[C@H](C)C(=O)NCC(=O)N(C)[C@@H]1C(=O)N[C@@H](C)C(=O)N[C@H](C(=O)O)Cc2ccc(O)c(c2)-c2cc1ccc2O | Latilactobacillus sakei | microbial growth | – | – | MIC | > 128 µg/mL |
| NS(=O)(=O)c1cc(C(=O)O)c(NCc2ccco2)cc1Cl | human PBMC | cell migration | – | 10 µM | inhibition | 89% |
| CCCCCCC/C=C/C(=O)N1C(=O)/C(=C(\O)c2ccc(O)cc2)C(=O)C1CC(C)C (stereo not shown) | Burkholderia cepacia | microbial growth | ATCC25416 | – | MIC | 100 µg/mL (≈ 234 µM) |
| CC(C)CCC[C@@H](C)[C@H]1CC[C@H]2[C@@H]3CCC4=CC(=O)CC[C@]4(C)[C@H]3CC[C@]12C | Leishmania mexicana | parasite growth | – | 48 h, promastigote | IC50 | 81 µM |
| O=c1ccc2ccc3occc3c2o1 | – | tubulin polymerisation, inhibitor | – | 10 µM | inhibition | 57.1% |
| C[C@]12CCC(=O)C(O)=C1CC[C@@H]1[C@@H]2CC[C@]2(C)C(=O)CC[C@@H]12 | CAL-27 | cell growth or viability | – | 72 h | IC50 | > 20 µM |
| C=C(CCC=C(C)C)[C@H]1CC[C@H]2[C@@H]3CCC4=CC(=O)CC[C@]4(C)[C@H]3CC[C@@]12C | Leishmania mexicana | parasite growth | – | 48 h, promastigote | IC50 | 30 µM |
